Measurements: ChEMBL document CHEMBL3425429
The source made the active and inactive calls. No cut-off for these calls is given here.

Experiments:
[1] = biological target: Proto-oncogene tyrosine-protein kinase Src (Homo sapiens, UniProt P12931)
MDA-MB-231 [2] = assay: cells; conditions: Homo sapiens, MDA-MB-231, 72 h
HepG2 = assay: cells; conditions: Homo sapiens, HepG2, 72 h
MDA-MB-231 [3] = assay: Potency index, ratio of ponatinib IC50 to compound IC50 for human MDA-MB-231 cells; type: functional
MDA-MB-231 [4] = assay: Potency index, ratio of dasatinib IC50 to compound IC50 for human MDA-MB-231 cells; type: functional
MDA-MB-231 [5] = assay: Induction of apoptosis in human MDA-MB-231 cells assessed as late apoptotic cells at 0.3 uM after 24 hrs by annexin V-FITC/propidium iodide staining-based flow cytometric analysis (reference value: 2.67%); type: functional
MDA-MB-231 [6] = assay: Induction of apoptosis in human MDA-MB-231 cells assessed as late apoptotic cells at 0.3 uM after 48 hrs by annexin V-FITC/propidium iodide staining-based flow cytometric analysis (reference value: 4.25%); type: functional
MDA-MB-231 [7] = assay: Induction of apoptosis in human MDA-MB-231 cells assessed as viable cells at 0.3 uM after 24 hrs by annexin V-FITC/propidium iodide staining-based flow cytometric analysis (reference value: 95.5%); type: functional; conditions: MDA-MB-231, 24 h, read-out: Activity
MDA-MB-231 [8] = assay: Effect on AKT phosphorylation in human MDA-MB-231 cells at 0.001 to 1 uM after 20 hrs by Western blot analysis; type: cell-based
Method in brief: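 MDA-MB-231 cells exposed to a concentration series for 20 h at 37 °C, lysed in RIPA with protease inhibitor cocktail, cleared by centrifugation, protein quantified by Bradford, resolved by SDS-PAGE, transferred to PVDF and immunoblotted.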

MDA-MB-231 [9] = assay: Induction of apoptosis in human MDA-MB-231 cells assessed as early apoptotic cells at 0.3 uM after 48 hrs by annexin V-FITC/propidium iodide staining-based flow cytometric analysis (reference value: […]); type: functional
MDA-MB-231 [10] = assay: Antitumor activity against human MDA-MB-231 cells xenografted in SCID mouse assessed as tumor growth inhibition at 40 mg/kg/day administered for 18 days measured every 3 days during compound dosing; type: functional, organism-based
MDA-MB-231 [11] = assay: Induction of apoptosis in human MDA-MB-231 cells assessed as early apoptotic cells at 0.3 uM after 24 hrs by annexin V-FITC/propidium iodide staining-based flow cytometric analysis (reference value: 1.58%); type: functional
MDA-MB-231 [12] = assay: Antiproliferative activity against human MDA-MB-231 cells assessed as inhibition of colony formation at >0.01 uM after 12 days by crystal violet staining-based assay; type: functional, cell-based
Method in brief: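 MDA-MB-231 cells plated at 5000 per well and treated the next day with vehicle or compound, medium refreshed every 4 days; after 12 days, colonies fixed in methanol, crystal violet stained and photographed.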

MDA-MB-231 [13] = assay: Antiinvasive activity against human MDA-MB-231 cells at 0.1 uM after 24 hrs by transwell assay; type: functional, cell-based
MDA-MB-231 [14] = assay: Antimigratory activity against human MDA-MB-231 cells at 0.03 to 0.3 uM after 20 hrs by wound healing assay; type: functional, cell-based
Method in brief: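 MDA-MB-231 monolayers grown to confluence, scratched with a sterile pipet tip, rinsed with saline, then kept in DMEM containing vehicle or compound; wound images taken after 20 h and analysed.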

MDA-MB-231 [15] = assay: Cell cycle arrest in human MDA-MB-231 cells assessed as accumulation at G0/G1 phase at 0.3 uM after 24 to 48 hrs by flow cytometric analysis; type: functional, cell-based
MDA-MB-231 [16] = assay: Induction of apoptosis in human MDA-MB-231 cells assessed as viable cells at 0.3 uM after 48 hrs by annexin V-FITC/propidium iodide staining-based flow cytometric analysis (reference value: 94.4%); type: functional; conditions: MDA-MB-231, 48 h, read-out: Activity
MDA-MB-231 [17] = assay: Inhibition of ERK phosphorylation in human MDA-MB-231 cells at 0.001 to 1 uM after 20 hrs by Western blot analysis; type: cell-based
Method in brief: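 MDA-MB-231 cells exposed to a concentration series for 20 h at 37 °C, then washed in ice-cold saline and lysed in RIPA buffer with protease cocktail. Lysates were cleared at 12 000 rpm for 10 min at 4 °C and protein measured by Bradford. Equal protein was run on SDS-PAGE, transferred to PVDF and immunoblotted for phospho-proteins.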

MDA-MB-231 [18] = assay: Antitumor activity against human MDA-MB-231 cells xenografted in SCID mouse assessed as tumor growth inhibition at 10 mg/kg/week, iv administered for 18 days measured every 3 days during compound dosing; type: functional, organism-based
Method in brief: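 SCID mice (5–6 weeks) given subcutaneous injections of 5 ×10^6 MDA-MB-231 cells; at 150–200 mm3 tumors, randomized into 6 groups of 6; oral daily dosing (vehicle 25% PEG400 + 5% DMSO in sterile water), paclitaxel 10 mg/kg/week by tail vein; tumors measured every 3 days, volume = ab²/2; side effects monitored daily.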

Sequence of Proto-oncogene tyrosine-protein kinase Src (P12931 2-536 limits assumed): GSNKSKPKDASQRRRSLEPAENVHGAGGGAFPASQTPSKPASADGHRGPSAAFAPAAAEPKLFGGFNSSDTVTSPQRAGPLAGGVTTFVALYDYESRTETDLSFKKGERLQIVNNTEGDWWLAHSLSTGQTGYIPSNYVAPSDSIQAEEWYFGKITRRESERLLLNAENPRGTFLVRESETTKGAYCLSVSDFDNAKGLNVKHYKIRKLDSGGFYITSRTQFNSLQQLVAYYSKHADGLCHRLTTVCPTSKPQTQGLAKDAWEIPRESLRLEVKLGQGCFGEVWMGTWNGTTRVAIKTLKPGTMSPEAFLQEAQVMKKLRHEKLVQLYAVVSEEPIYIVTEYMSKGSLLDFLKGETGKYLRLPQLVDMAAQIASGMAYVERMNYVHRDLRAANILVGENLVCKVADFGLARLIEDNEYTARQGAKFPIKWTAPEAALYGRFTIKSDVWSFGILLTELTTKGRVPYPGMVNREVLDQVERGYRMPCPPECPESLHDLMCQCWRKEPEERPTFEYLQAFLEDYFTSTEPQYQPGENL

Structure (SMILES) | IC50 [1] [nM] | IC50 (MDA-MB-231 [2]) [nM] | IC50 (HepG2) [nM] | also measured
Cc1ccc(C(=O)Nc2ccc(CN3CCN(C)CC3)c(Br)c2)cc1C#Cc1nn(C(C)C)c2ncnc(N)c12 | 1 | 40 | 1830 | 
Cc1ccc(C(=O)Nc2ccc(CN3CCN(C)CC3)c(C(F)(F)F)c2)cc1C#Cc1nn(C2CCN(C(=O)OC(C)(C)C)CC2)c2ncnc(N)c12 |  | 145 | > 5000 | 
Cc1ccc(C(=O)Nc2ccc(CN3CCN(C)CC3)c(C(F)(F)F)c2)cc1C#Cc1nn(C(C)C)c2ncnc(N)c12 | 2 | 69 | > 5000 | Ratio IC50 (MDA-MB-231 [3]): 2.5; Ratio IC50 (MDA-MB-231 [4]): 2.5
CCn1nc(C#Cc2cccc(C(=O)Nc3ccc(CN4CCN(C)CC4)c(C(F)(F)F)c3)c2)c2c(N)ncnc21 |  | 24 | > 5000 | 
COCn1nc(C#Cc2cc(C(=O)Nc3ccc(CN4CCN(C)CC4)c(C(F)(F)F)c3)ccc2C)c2c(N)ncnc21 |  | 51 | > 5000 | 
Cc1ccc(C(=O)Nc2ccc(CN3CCN(CCO)CC3)c(C(F)(F)F)c2)cc1C#Cc1nn(C(C)C)c2ncnc(N)c12 | 4 | 50 | 1770 | 
Cc1ccc(C(=O)Nc2ccc(CN3CCN(C)CC3)c(C(F)(F)F)c2)cc1C#Cc1nn(C2CCNCC2)c2ncnc(N)c12 | 12 |  | > 5000 | 
CCn1nc(C#Cc2cc(C(=O)Nc3ccc(CN4CCN(C)CC4)c(C(F)(F)F)c3)ccc2C(C)C)c2c(N)ncnc21 | 1410 | 1220 | > 5000 | 
Cc1ccc(C(=O)Nc2ccc(CN3CCN(C)CC3)c(C(F)(F)F)c2)cc1C#Cc1nn(C)c2ncnc(N)c12 |  | 20 | > 5000 | 
Cc1ccc(C(=O)Nc2ccc(CN3CCN(C)CC3)cc2)cc1C#Cc1nn(C(C)C)c2ncnc(N)c12 |  | 270 | 4700 | 
Cc1ccc(C(=O)Nc2ccc(CN3CCN(C)CC3)c(C(F)(F)F)c2)cc1C#Cc1nn(C2CCCC2)c2ncnc(N)c12 |  | 65 | > 5000 | 
Cc1ccc(C(=O)Nc2ccc(CN3CCN(C)CC3)c(Cl)c2)cc1C#Cc1nn(C(C)C)c2ncnc(N)c12 | 2 | 57 | 3540 | 
C=CC(=O)N1CCC(n2nc(C#Cc3cc(C(=O)Nc4ccc(CN5CCN(C)CC5)c(C(F)(F)F)c4)ccc3C)c3c(N)ncnc32)CC1 |  | 14 | > 5000 | 
Cc1ccc(C(=O)Nc2ccc(CN3CCOCC3)c(C(F)(F)F)c2)cc1C#Cc1nn(C(C)C)c2ncnc(N)c12 | 21 | 1520 | > 5000 | 
CCn1nc(C#Cc2cc(C(=O)Nc3ccc(CN4CCN(C)CC4)c(C(F)(F)F)c3)ccc2Cl)c2c(N)ncnc21 |  | 52 | > 5000 | 
CCn1nc(C#Cc2cc(C(=O)Nc3ccc(CN4CCN(C)CC4)c(C(F)(F)F)c3)ccc2F)c2c(N)ncnc21 |  | 1740 | > 5000 | 
CCN1CCN(Cc2ccc(NC(=O)c3ccc(C)c(C#Cc4nn(C(C)C)c5ncnc(N)c45)c3)cc2C(F)(F)F)CC1 | 2 | 56 | > 5000 | 
CCn1nc(C#Cc2cc(C(=O)Nc3ccc(CN4CCN(C)CC4)c(C(F)(F)F)c3)ccc2OC)c2c(N)ncnc21 |  | 321 | 4640 | 
CCn1nc(C#Cc2cc(C(=O)Nc3ccc(CN4CCN(C)CC4)c(C(F)(F)F)c3)ccc2O)c2c(N)ncnc21 |  | > 5000 | > 5000 | 
Cc1ccc(C(=O)Nc2cccc(C(F)(F)F)c2)cc1C#Cc1nn(C(C)C)c2ncnc(N)c12 |  | 103 | > 5000 | 
Cc1nc(Nc2ncc(C(=O)Nc3c(C)cccc3Cl)s2)cc(N2CCN(CCO)CC2)n1.O [DASATINIB] |  | 178 | > 5000 | Activity (MDA-MB-231 [5]): 4.73%; Activity (MDA-MB-231 [6]): 9.84%; viability at 0.3 µM (MDA-MB-231 [7]): 90.4%; Activity (MDA-MB-231 [8]): inactive; Activity (MDA-MB-231 [9]): 6.31%; TGI (MDA-MB-231 [10]): Active; Activity (MDA-MB-231 [11]): 2.64%; inhibition (MDA-MB-231 [12]): Active; Activity (MDA-MB-231 [13]): Active; Activity (MDA-MB-231 [14]): Active; Activity (MDA-MB-231 [15]): Active; viability at 0.3 µM (MDA-MB-231 [16]): 82.9%; inhibition (MDA-MB-231 [17]): inactive
Cc1ccc(C(=O)Nc2ccc(CN3CCN(C)CC3)c(C(F)(F)F)c2)cc1C#Cc1cnc2cccnn12 [PONATINIB] |  | 156 | > 5000 | 
CC(=O)O[C@H]1C(=O)[C@@]2(C)[C@H]([C@H](OC(=O)c3ccccc3)[C@]3(O)C[C@H](OC(=O)[C@H](O)[C@@H](NC(=O)c4ccccc4)c4ccccc4)C(C)=C1C3(C)C)[C@]1(OC(C)=O)CO[C@@H]1C[C@@H]2O |  |  |  | TGI (MDA-MB-231 [18]): Active
Cc1ccc(C(=O)Nc2ccc(CN3CCN(C)CC3)c(C(F)(F)F)c2)cc1C#Cc1nn(C2CCC2)c2ncnc(N)c12 |  | 28 | > 5000 | 
CCc1ccc(C(=O)Nc2ccc(CN3CCN(C)CC3)c(C(F)(F)F)c2)cc1C#Cc1nn(CC)c2ncnc(N)c12 |  | 418 | > 5000 | 
